{"data": "Published values collected from several papers", "target": "Tyrosine-protein kinase Fes/Fps (FES, Homo sapiens, UniProt P07332)"}
{"SMILES": "CC1=C(C#N)[C@@H](c2ccc3[nH]nc(C)c3c2)C(C#N)=C(c2ccc(Cl)cc2)N1", "assay": "cell-free assay, competition with immobilised ligand", "setting": "1 µM", "measurement": "remaining binding", "value": "100%"}
{"SMILES": "CC(C)(O)[C@H]1CC[C@H](Nc2ccc3ncc(-c4cccc(C(F)(F)F)c4)n3n2)CC1", "assay": "enzyme activity, inhibitor", "setting": "1 µM", "measurement": "remaining activity", "value": "95.4%"}
{"SMILES": "CCCOc1ccc(OC)c(F)c1C(=O)c1ccc(C(=O)N[C@@H]2CNC[C@H]2NC(=O)c2ccc3[nH]ncc3c2)cc1", "assay": "enzyme activity, inhibitor", "setting": "10 µM", "measurement": "remaining activity", "value": "79%"}
{"SMILES": "CCN(CC)c1ccc(C2=NNC(=O)CC2C)cc1[N+](=O)[O-] (centres unmarked)", "assay": "enzyme activity, inhibitor", "setting": "10 µM", "measurement": "remaining activity", "value": "103%"}
{"SMILES": "CCCS(=O)(=O)Nc1ccc(F)c(C(=O)c2c[nH]c3ncc(-c4ccc(Cl)cc4)cc23)c1F", "assay": "enzyme activity, inhibitor", "setting": "1 µM", "measurement": "inhibition", "value": "< 20%"}
{"SMILES": "O=C(O)[C@@H]1[C@@H](Cn2nnc3ccccc3c2=O)CC[C@H]1C(=O)c1ccc(OCCC2CCOCC2)cc1", "assay": "cell-free assay, competition with immobilised ligand", "setting": "1 µM", "measurement": "remaining binding", "value": "100%"}
{"SMILES": "COc1cc2nccc(Oc3ccc(NC(=O)c4c5n(n(-c6ccc(F)cc6)c4=O)CCCC5)cc3)c2cc1OC", "assay": "enzyme activity, inhibitor", "setting": "0.1 µM", "measurement": "inhibition", "value": "-3%"}
{"SMILES": "Cc1ccc(C(=O)Nc2ccc(CN3CCN(C)CC3)c(C(F)(F)F)c2)cc1C#Cc1cnc2cccnn12", "assay": "enzyme activity", "setting": "23.5 nM", "measurement": "remaining activity", "value": "100%"}
{"SMILES": "CNCc1ccc(-c2cc(-c3nc(-c4ccc(S(=O)(=O)C(C)C)cc4)cnc3N)on2)cc1", "assay": "enzyme activity, inhibitor", "setting": "2 µM", "measurement": "inhibition", "value": "0%"}
{"SMILES": "Cc1ccc(NC(=O)c2ccc(C)c(C(F)(F)F)c2)cc1C#Cc1nn(C2CCC(O)CC2)c2ncnc(N)c12 (centres unmarked)", "assay": "cell-free assay", "setting": "10 µM", "measurement": "remaining signal", "value": "34%"}
{"SMILES": "CSc1cccnc1N1CCN(Cc2nc3ccccc3[nH]2)CC1", "assay": "cell-free assay, competition with immobilised ligand", "setting": "1 µM", "measurement": "remaining binding", "value": "98%"}
{"SMILES": "N#CCCc1ccc2c(c1)-c1[nH]c3ccc([N+](=O)[O-])cc3c1CC(=O)N2", "assay": "cell-free assay", "setting": "0.5 µM", "measurement": "remaining signal", "value": "37.9%"}
{"SMILES": "CC(C)(C)c1nc(-c2cccc(NS(=O)(=O)c3c(F)cccc3F)c2F)c(-c2ccnc(N)n2)s1", "assay": "enzyme activity, inhibitor, radiometric", "setting": "1 µM", "measurement": "remaining activity", "value": "88%"}
{"SMILES": "CC/C(=N\\NC(=O)NCc1cccc(O)c1)c1ccc(O)c(C)c1O", "assay": "enzyme activity, inhibitor", "setting": "0.1 µM", "measurement": "inhibition", "value": "1.2%"}
{"SMILES": "CS(=O)(=O)N1CCCC(NC(=O)[C@H](CCC2CCCCC2)NC(=O)c2ccc(CNC(=O)c3cnc4ccccn34)cc2)C1 (some centres unmarked)", "assay": "cell-free assay, competition with immobilised ligand", "setting": "0.1 µM", "measurement": "remaining binding", "value": "100%"}
{"SMILES": "COc1cc2ncnc(Nc3ccc(Oc4ccccc4)cc3C)c2cc1OC", "assay": "enzyme activity, inhibitor", "setting": "1 µM", "measurement": "inhibition", "value": "27%"}
{"SMILES": "C[C@@H]1CN(c2cc(-c3nn(C)c4ccc(OC5(C)CC5)cc34)ncn2)C[C@H](C)O1", "assay": "cell-free assay, competition with immobilised ligand", "setting": "1 µM", "measurement": "remaining binding", "value": "93%"}
{"SMILES": "O=C(Nc1cnn(-c2csc(C(=O)NC3COC3)c2)c1)Nc1ccccc1Cl", "assay": "enzyme activity, inhibitor", "setting": "5 µM", "measurement": "remaining activity", "value": "99.3%"}
{"SMILES": "O=c1cc(-c2cccc3c2Sc2ccccc2S3)oc(N2CCOCC2)c1", "assay": "enzyme activity, inhibitor", "setting": "0.5 µM", "measurement": "remaining activity", "value": "104%"}
{"SMILES": "CN1CC(Oc2cnc(C#N)cc2-c2ccn3nc(NC(=O)C4CC4)cc3c2)C1", "assay": "enzyme activity, inhibitor", "setting": "1 µM", "measurement": "inhibition", "value": "8%"}
{"SMILES": "O=c1nc(-c2ccccn2)sc2ccccc12", "assay": "cell-free assay, competition with immobilised ligand", "setting": "1 µM", "measurement": "remaining binding", "value": "100%"}
{"SMILES": "CNC(=O)c1cc(Oc2ccc(NC(=O)Nc3ccc(Cl)c(C(F)(F)F)c3)cc2)ccn1", "assay": "cell-free assay", "setting": "0.5 µM", "measurement": "remaining signal", "value": "104%"}
{"SMILES": "Cc1cc(NC(=O)c2cccc3cc(-c4cccc5[nH]nc(N)c45)ccc23)ccc1F", "assay": "enzyme activity, inhibitor", "setting": "0.1 µM", "measurement": "activity vs control", "value": "97%"}
